For assay [1], the target named is T1, Adrenergic receptor alpha-1 (Rattus norvegicus, UniProt P15823+P23944+P43140).
T1 sequence (P15823 whole entry): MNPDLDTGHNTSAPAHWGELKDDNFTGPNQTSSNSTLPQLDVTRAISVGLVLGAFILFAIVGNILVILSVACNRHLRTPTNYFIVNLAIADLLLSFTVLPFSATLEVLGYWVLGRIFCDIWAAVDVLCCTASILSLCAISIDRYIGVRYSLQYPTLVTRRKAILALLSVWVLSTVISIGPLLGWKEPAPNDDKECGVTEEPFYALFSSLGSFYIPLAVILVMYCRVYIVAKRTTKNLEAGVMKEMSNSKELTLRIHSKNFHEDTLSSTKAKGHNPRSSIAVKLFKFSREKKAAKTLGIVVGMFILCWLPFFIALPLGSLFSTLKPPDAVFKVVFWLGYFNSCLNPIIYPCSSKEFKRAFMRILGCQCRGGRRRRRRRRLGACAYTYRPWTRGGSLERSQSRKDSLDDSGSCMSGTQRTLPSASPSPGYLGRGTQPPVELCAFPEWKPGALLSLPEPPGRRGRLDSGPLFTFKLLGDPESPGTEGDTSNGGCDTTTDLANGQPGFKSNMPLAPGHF
T1 sequence (P23944 whole entry): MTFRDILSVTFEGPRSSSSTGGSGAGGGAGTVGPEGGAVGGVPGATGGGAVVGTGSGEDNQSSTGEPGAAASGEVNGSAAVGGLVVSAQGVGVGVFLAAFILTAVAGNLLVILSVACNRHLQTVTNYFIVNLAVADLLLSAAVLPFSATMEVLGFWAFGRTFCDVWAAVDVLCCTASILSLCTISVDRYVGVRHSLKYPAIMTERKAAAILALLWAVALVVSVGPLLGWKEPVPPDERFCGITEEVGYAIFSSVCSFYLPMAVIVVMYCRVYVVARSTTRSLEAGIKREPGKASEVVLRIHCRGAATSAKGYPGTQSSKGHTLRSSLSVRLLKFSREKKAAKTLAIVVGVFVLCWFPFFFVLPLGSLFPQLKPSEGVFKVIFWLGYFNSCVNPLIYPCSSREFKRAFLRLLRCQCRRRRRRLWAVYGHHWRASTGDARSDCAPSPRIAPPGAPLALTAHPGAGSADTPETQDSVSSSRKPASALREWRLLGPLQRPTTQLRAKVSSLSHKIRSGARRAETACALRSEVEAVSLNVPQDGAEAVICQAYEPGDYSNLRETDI
T1 sequence (P43140 whole entry): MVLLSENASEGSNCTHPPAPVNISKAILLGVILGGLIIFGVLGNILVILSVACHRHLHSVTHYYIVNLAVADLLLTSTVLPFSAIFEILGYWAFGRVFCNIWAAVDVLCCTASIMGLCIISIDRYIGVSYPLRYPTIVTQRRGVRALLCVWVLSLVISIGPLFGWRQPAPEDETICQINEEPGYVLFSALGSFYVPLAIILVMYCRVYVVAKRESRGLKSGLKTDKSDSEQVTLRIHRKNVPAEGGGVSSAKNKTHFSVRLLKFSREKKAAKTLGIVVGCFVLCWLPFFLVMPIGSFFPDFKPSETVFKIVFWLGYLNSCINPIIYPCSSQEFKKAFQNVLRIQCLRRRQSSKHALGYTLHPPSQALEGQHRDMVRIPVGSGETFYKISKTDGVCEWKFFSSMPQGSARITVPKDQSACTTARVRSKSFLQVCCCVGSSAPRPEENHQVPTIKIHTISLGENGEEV
Description: Binding affinity against Alpha-1 adrenergic receptor, activity is expressed as IC50 values. It is filed as protein assay.

A further assay is filed under the species Mus musculus. Description: Antagonism of methyl phenidate-induced gnawing behavior in mice. It is filed as functional. A digest of the protocol:
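Test compound given ip (or sc) 2 h before methyl phenidate (60 mg/kg); mice housed in pairs on corrugated cardboard in gnawing cages, 5–9 pairs per dose.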

Assay [2] is filed under the species Rattus norvegicus. Description: Cataleptogenic effect in rats. It is filed as functional. An outline of the steps:
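Rats scored on a vertical wire grid hourly 1–6 h after dosing; catalepsy counted when immobility lasted at least 15 s.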

Assay [3] concerns the target 5-hydroxytryptamine receptor 2A (Rattus norvegicus, UniProt P14842). Description: Binding affinity for 5-hydroxytryptamine 2A receptor, activity is expressed as IC50 values.
In the next assay the target is D(2) dopamine receptor (Rattus norvegicus, UniProt P61169). Kind of assay: Binding affinity against dopamine receptor D2.
Chain of D(2) dopamine receptor (P61169 whole entry): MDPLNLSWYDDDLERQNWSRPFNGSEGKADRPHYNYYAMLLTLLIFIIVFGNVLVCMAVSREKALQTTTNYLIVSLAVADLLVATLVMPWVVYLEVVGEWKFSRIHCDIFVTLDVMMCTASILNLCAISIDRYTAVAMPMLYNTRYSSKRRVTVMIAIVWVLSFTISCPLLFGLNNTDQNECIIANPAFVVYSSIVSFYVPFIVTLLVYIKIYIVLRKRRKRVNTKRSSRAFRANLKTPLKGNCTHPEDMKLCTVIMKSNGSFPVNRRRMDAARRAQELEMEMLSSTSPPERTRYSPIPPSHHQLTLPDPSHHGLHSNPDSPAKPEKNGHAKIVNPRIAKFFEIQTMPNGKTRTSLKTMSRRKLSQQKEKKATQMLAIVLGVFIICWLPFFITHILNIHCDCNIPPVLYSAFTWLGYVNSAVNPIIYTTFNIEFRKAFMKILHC
The species named for assay [4] is Rattus norvegicus. Kind of assay: In vitro inhibition of [3H]5-HT uptake in rat brain (minus pons, medulla oblongata and cerebellum) homogenates. The class given is functional.
The species named for assay [5] is Rattus norvegicus. Kind of assay: In vitro inhibition of [3H]NE uptake in rat occipital lobe (plus temporal cortex) homogenates. The class given is functional.
Assay [6] is filed under the species Rattus norvegicus. Description: In vitro inhibition of [3H]dopamine uptake in rat corpus striatum homogenates. It is filed as functional.
A further assay has as its target D(1A) dopamine receptor (Rattus norvegicus, UniProt P18901). Kind of assay: Binding affinity for dopamine receptor D1, activity is expressed as IC50 values.
Setting [7] is: Rattus norvegicus, read-out: ED50.

Results on 13 compounds are retold here after ChEMBL document CHEMBL1128174, “Enhanced D1 affinity in a series of piperazine ring substituted 1-piperazino-3-arylindans with potential atypical antipsychotic activity” (J Med Chem, 1995).

pIC50: −log10 of the molar value.

Chain of 5-hydroxytryptamine receptor 2A (P14842 whole entry): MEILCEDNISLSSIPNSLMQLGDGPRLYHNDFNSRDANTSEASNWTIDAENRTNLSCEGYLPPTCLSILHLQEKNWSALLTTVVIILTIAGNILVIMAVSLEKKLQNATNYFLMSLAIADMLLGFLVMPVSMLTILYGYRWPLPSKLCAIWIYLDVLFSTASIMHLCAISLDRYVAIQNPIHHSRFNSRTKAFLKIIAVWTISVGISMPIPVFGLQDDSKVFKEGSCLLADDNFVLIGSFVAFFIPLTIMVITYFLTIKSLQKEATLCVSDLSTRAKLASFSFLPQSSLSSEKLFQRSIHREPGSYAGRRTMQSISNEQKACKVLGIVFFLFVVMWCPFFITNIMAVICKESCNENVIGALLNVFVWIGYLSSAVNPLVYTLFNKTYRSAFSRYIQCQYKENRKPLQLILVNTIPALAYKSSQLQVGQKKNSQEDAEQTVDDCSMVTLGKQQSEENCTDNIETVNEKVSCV
Chain of D(1A) dopamine receptor (P18901 whole entry): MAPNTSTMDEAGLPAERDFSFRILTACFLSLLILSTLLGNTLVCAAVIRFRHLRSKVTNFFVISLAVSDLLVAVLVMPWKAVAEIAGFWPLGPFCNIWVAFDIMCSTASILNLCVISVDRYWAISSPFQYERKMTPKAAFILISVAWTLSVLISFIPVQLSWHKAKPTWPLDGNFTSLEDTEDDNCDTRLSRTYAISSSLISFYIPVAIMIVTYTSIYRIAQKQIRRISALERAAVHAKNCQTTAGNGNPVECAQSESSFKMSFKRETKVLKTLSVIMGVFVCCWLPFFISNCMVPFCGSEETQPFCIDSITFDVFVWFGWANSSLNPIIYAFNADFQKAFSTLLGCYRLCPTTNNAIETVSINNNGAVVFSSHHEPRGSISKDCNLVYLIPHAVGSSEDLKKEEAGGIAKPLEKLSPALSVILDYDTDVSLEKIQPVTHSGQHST

A word on the IC50: it is the point on the concentration scale where inhibition reaches its midpoint. Low values mean inhibition by little substance, high ones a need for much substance. In assay [1], `CN1CCN(C2CC(c3ccsc3)c3ccc(Cl)cc32)CC1(C)C` (stereo unspecified) came in with a concentration for half-maximal inhibition (IC50) of 14 nM. The ED50 in the assay filed under Mus musculus (Mus musculus, read-out: ED50) was found to be 1.3 µmol/kg; in the assay filed under Rattus norvegicus [2] (setting [7]), 44 µmol/kg.
A word on the pIC50: it is the negative decadic logarithm of the IC50, by convention in mol/L. As for `CN1CCN(C2CC(c3ccc(F)cc3)c3ccccc32)CC1(C)C` (stereo in doubt; (-)-39), the pIC50 in assay [3] is 8.54; on D(2) dopamine receptor it was 7.92; in the assay listed under Rattus norvegicus [4] it was 5.00; in the assay filed under Rattus norvegicus [5] it was 4.77; in the assay filed under Rattus norvegicus [6] it was 5.28; on D(1A) dopamine receptor, 8.60. The same compound had an IC50 in assay [1] of 4.4 nM. Further, the ED50 was 7.2 µM/kg in the assay listed under Mus musculus and >44 µM/kg in the assay listed under Rattus norvegicus [2].
Regarding `CC1(C)CN(C2CC(c3ccc(F)cc3)c3ccc(Cl)cc32)CCN1` (stereo in doubt; 41), in assay [1], the IC50 is recorded as 39 nM. The ED50 in the assay filed under Mus musculus (Mus musculus, read-out: ED50) was 6.7 µmol/kg; in the assay listed under Rattus norvegicus [2] (setting [7]), > 48 µmol/kg.
In the case of `CN1CCN(C2CC(c3ccc(F)cc3)c3ccc(F)cc32)CC1(C)C` (stereo in doubt; (-)-40), the pIC50 is 8.72 in assay [3]; 8.17 at D(2) dopamine receptor; 4.92 in the assay filed under Rattus norvegicus [4]; < 5.00 in the assay filed under Rattus norvegicus [5]; 5.40 in the assay listed under Rattus norvegicus [6]; 9.15 at D(1A) dopamine receptor. The same compound registered an IC50 in [1] of 4.7 nM. For the same compound, the figures for the ED50 in the assay listed under Mus musculus and in the assay filed under Rattus norvegicus [2] (setting [7]) were 1 µM/kg and 42 µmol/kg, respectively.
Turning to `CC1(C)CN(C2CC(c3ccsc3)c3ccc(Cl)cc32)CCN1` (single isomer, unassigned; (-)), the pIC50 in assay [3] is 8.72; on D(2) dopamine receptor, 8.15; in the assay filed under Rattus norvegicus [4] it was 5.35; in the assay listed under Rattus norvegicus [5], 5.40; in the assay filed under Rattus norvegicus [6] it was 5.57; on D(1A) dopamine receptor it was 9.08. In [1], this compound showed an IC50 of 25 nM. Also, the ED50 is 11 µmol/kg in the assay listed under Mus musculus (Mus musculus, read-out: ED50) and > 49 µmol/kg in the assay filed under Rattus norvegicus [2] (setting [7]).
In assay [1], `CN1CCN(C2CC(c3ccc(F)cc3)c3cc(Cl)ccc32)CC1(C)C` (stereo unspecified) yielded an IC50 of 94 nM. Further, the ED50 in the assay listed under Mus musculus (Mus musculus, read-out: ED50) is > 110 µmol/kg.
Take `CN1CCN(C2CC(c3ccc(F)cc3)c3ccc(F)cc32)CC1(C)C` (stereo in doubt; 40): in assay [1], the IC50 came to 12 nM. The results for the ED50 in the assay filed under Mus musculus and in the assay listed under Rattus norvegicus [2] were 2.1 µM/kg and >68 µM/kg, respectively.
On to `CN1CCN(C2CC(c3ccccc3)c3ccc(Cl)cc32)CC1(C)C` (single isomer, unassigned; (-)), for which the pIC50 in assay [3] is 8.36; on D(2) dopamine receptor, 8.02; in the assay filed under Rattus norvegicus [4], 5.40; in the assay listed under Rattus norvegicus [5], 5.77; in the assay listed under Rattus norvegicus [6], 6.41; at D(1A) dopamine receptor it was 8.96. The same compound came in with an IC50 in assay [1] of 10 nM. Also, the ED50 in the assay filed under Mus musculus was 8.8 µM/kg; in the assay listed under Rattus norvegicus [2], >85 µM/kg.
The compound `CN1CCN(C2CC(c3ccccc3)c3ccc(Cl)cc32)CC1(C)C` (stereo in doubt; 38) showed an IC50 in assay [1] of 23 nM. Further, the ED50 in the assay listed under Mus musculus was 24 µM/kg; in the assay listed under Rattus norvegicus [2] (setting [7]), > 76 µmol/kg.
Turning to `CN1CCN(C2CC(c3ccc(F)cc3)c3ccccc32)CC1(C)C` (single isomer, unassigned; (+)), the pIC50 in assay [3] was 6.19; at D(2) dopamine receptor, 5.31; in the assay listed under Rattus norvegicus [4] (Rattus norvegicus) it was 5.28; in the assay filed under Rattus norvegicus [5], 7.12; in the assay filed under Rattus norvegicus [6] it was 7.60; on D(1A) dopamine receptor it was 6.60.
For the compound `CN1CCN(C2CC(c3ccccc3)c3ccc(Cl)cc32)CC1(C)C` (stereo in doubt; (+)-38), the pIC50 in assay [3] is 7.17; at D(2) dopamine receptor, 6.59; in the assay listed under Rattus norvegicus [4] (Rattus norvegicus), 5.28; in the assay listed under Rattus norvegicus [5] it was 7.59; in the assay filed under Rattus norvegicus [6], 8.12; at D(1A) dopamine receptor, 7.82.
As for `CN1CCN(C2CC(c3ccc(F)cc3)c3ccc(F)cc32)CC1(C)C` (stereo in doubt; (+)-40), the pIC50 in assay [3] was 6.44; at D(2) dopamine receptor, 5.82; in the assay listed under Rattus norvegicus [4], 5.43; in the assay listed under Rattus norvegicus [5], 7.70; in the assay filed under Rattus norvegicus [6], 8.15; on D(1A) dopamine receptor, 7.06.
In turn, `CN1CCN(C2CC(c3ccc(F)cc3)c3cccc(F)c32)CC1(C)C` (stereo unspecified) registered a half-inhibitory concentration (IC50) in assay [1] of 15 nM. Also, the ED50 was 6.9 µmol/kg in the assay listed under Mus musculus (Mus musculus, read-out: ED50) and > 90 µmol/kg in the assay filed under Rattus norvegicus [2] (setting [7]).
